Results reported in ChEMBL document CHEMBL1126896, “Preparation and anti-HIV activity of O-acylated heparin and dermatan sulfate derivatives with low anticoagulant effect” (J Med Chem, 1993).

Tests used:
HuT78 [1] = experiment: Giant-cell formation between persistently HIV-1 infected HUT-78 cells and uninfected MOLT-4 cells; format: functional, cell-based
Procedure, shortened: (§1)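 MOLT-4 cells were co-cultured with an equal number of HUT-78 cells persistently infected with HIV-1 IIIB or HIV-2 ROD, with varying compound concentrations. Syncytia were counted by flow cytofluorography after 24 h. EC50 is the concentration giving 50% protection against giant-cell formation.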

[2] = In vitro anticoagulant activity was determined by the clotting test of activated partial thromboplastin time (APTT) on a pool of human plasma; 1-2; format: functional
Procedure, shortened: (§2)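 Activated partial thromboplastin time clotting test on pooled human plasma, run on an automatic coagulometer. Activities were calculated according to the European Pharmacopoeia.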

MT4 [3] = experiment: Effective concentration to achieve 50% protection of MT-4 cells against the cytopathic effect of HIV-1; format: functional, cell-based
MT4 [4] = experiment: Effective concentration to achieve 50% protection of MT-4 cells against the cytopathic effect of HIV-2; format: functional, cell-based
[5] = system: Human immunodeficiency virus 2; experiment: Antiviral activity against HIV-2 infected with LAV-2 EHO; format: functional, organism-based
[6] = system: Human immunodeficiency virus 1; experiment: Antiviral activity against HIV-1 infected with HIV-1HE; format: functional, organism-based
[7] = system: Human immunodeficiency virus 1; experiment: Antiviral activity against HIV-1 infected with […]; format: functional, organism-based
[8] = system: Human immunodeficiency virus 1; experiment: Antiviral activity against HIV-1 infected with HTLVIIIB; format: functional, organism-based
[9] = system: Human immunodeficiency virus 1; experiment: Antiviral activity against HIV-1 infected with HTLVIIIB (TIBO); format: functional, organism-based
[10] = system: Human immunodeficiency virus 2; experiment: Antiviral activity against HIV-2 infected with LAV-2 ROD; format: functional, organism-based
[11] = In vitro anticoagulant activity determined by clotting test of activated partial thromboplastin time (APTT) on a pool of human plasma; format: functional; procedure, shortened: as §2
[12] = system: Simian immunodeficiency virus; experiment: Antiviral activity against SIV; format: functional, organism-based
MT4 [13] = experiment: Selectivity index for CC50 (cytotoxic concentration based on the reduction of the viability of mock-infected MT-4 cells) to that of EC50 against HIV-1; format: functional
Procedure, shortened: (§3)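 MT-4 cells at 3 × 10^5 cells/mL were infected with HIV-1 IIIB or HIV-2 ROD at 100 CCID50/mL, or mock-infected, alongside serial compound dilutions. Viability was read by MTT after 5 days at 37 °C. CC50 comes from mock-infected cells and EC50 from protection against cytopathicity. Index = CC50/EC50.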

MT4 [14] = experiment: Selectivity index for CC50 (cytotoxic concentration based on reduction of viability of mock-infected MT-4 cells) to that of EC50 against HIV-2; format: functional; procedure, shortened: as §3
HuT78 [15] = experiment: Giant-cell formation between persistently HIV-2 infected HUT-78 cells and uninfected MOLT-4 cells; format: functional, cell-based; procedure, shortened: as §1
[16] = Homo sapiens, HuT78, read-out: EC50
[17] = Homo sapiens, MT4, read-out: EC50

| EC50 [5] | EC50 [6] | EC50 [7] | EC50 [8] | EC50 [9] | EC50 [10] | EC50 [12] | Compound | EC50 (HuT78 [1]; [16]) | APTT [2] | EC50 (MT4 [3]; [17]) | EC50 (MT4 [4]; [17]) | APTT [11] | Selectivity index (MT4 [13]) | Selectivity index (MT4 [14]) | EC50 (HuT78 [15]; [16]) | EC50 (HuT78 [1]; hut78) | EC50 (MT4 [3]; mt4) | EC50 (MT4 [4]; mt4) | EC50 (HuT78 [15]; hut78) |
| --- | --- | --- | --- | --- | --- | --- | --- | --- | --- | --- | --- | --- | --- | --- | --- | --- | --- | --- | --- |
|  |  |  |  |  |  |  | COC1C(NC(C)=O)C(OC2C(C(=O)[O-])OC(OC3C(NC(C)=O)C(OC4C(C(=O)[O-])OC(C)C(O)C4O)OC(CO)C3OS(=O)(=O)[O-])C(O)C2O)OC(CO)C1OS(=O)(=O)[O-].[Na+].[Na+].[Na+].[Na+] (stereo not given) | > 500 µg/mL | 1 IU mg-1 | > 625 µg/mL | > 625 µg/mL |  |  |  |  |  |  |  |  |
| 4.3 µg/mL | 1.5 µg/mL | 1.3 µg/mL | 0.5 µg/mL | 0.6 µg/mL | 2.2 µg/mL | 7.4 µg/mL | CC(=O)OC/C(=C\C(=O)[O-])OC1OC(COS(=O)(=O)[O-])C(OC2OC(C(=O)[O-])C(OC3OC(COS(=O)(=O)[O-])C(OC4OC(C(=O)[O-])C(OC5OC(CS(=O)(=O)[O-])C(O)C(OC(C)=O)C5NS(=O)(=O)[O-])C(OC(C)=O)C4OS(=O)(=O)[O-])C(OC(C)=O)C3NS(=O)(=O)[O-])C(OC(C)=O)C2OS(=O)(=O)[O-])C(OC(C)=O)C1NS(=O)(=O)[O-].[Na+].[Na+].[Na+].[Na+].[Na+].[Na+].[Na+].[Na+].[Na+].[Na+].[Na+] (stereo not given) | 165 µg/mL |  | 0.53 µg/mL | 0.59 µg/mL | 10 IU mg-1 | >943 | >847 |  |  |  |  |  |
| 1.3 µg/mL | 1.1 µg/mL | 0.2 µg/mL | 0.2 µg/mL | 0.7 µg/mL | 0.9 µg/mL | 10.2 µg/mL | CCCC(=O)OC/C(=C\C(=O)OCc1ccccc1)OC1OC(COS(=O)(=O)[O-])C(OC2OC(C(=O)OCc3ccccc3)C(OC3OC(COS(=O)(=O)[O-])C(OC4OC(C(=O)OCc5ccccc5)C(OC5OC(COS(=O)(=O)[O-])C(O)C(OC(=O)CCC)C5NS(=O)(=O)[O-])C(OC(=O)CCC)C4OS(=O)(=O)[O-])C(OC(=O)CCC)C3NS(=O)(=O)[O-])C(OC(=O)CCC)C2OS(=O)(=O)[O-])C(OC(=O)CCC)C1NS(=O)(=O)[O-].[Na+].[Na+].[Na+].[Na+].[Na+].[Na+].[Na+].[Na+] (stereo not given) | 1 µg/mL |  | 0.36 µg/mL | 0.42 µg/mL | 4 IU mg-1 | >1389 | >1190 | 1 µg/mL |  |  |  |  |
| 17.9 µg/mL | 11.7 µg/mL | 0.3 µg/mL | 1.5 µg/mL | 1.5 µg/mL | > 250 µg/mL | 150 µg/mL | O=C([O-])/C=C(\CO)OC1OC(COS(=O)(=O)[O-])C(OC2OC(C(=O)[O-])C(OC3OC(COS(=O)(=O)[O-])C(OC4OC(C(=O)[O-])C(OC5OC(COS(=O)(=O)[O-])C(O)C(O)C5NS(=O)(=O)[O-])C(O)C4OS(=O)(=O)[O-])C(O)C3NS(=O)(=O)[O-])C(O)C2OS(=O)(=O)[O-])C(O)C1NS(=O)(=O)[O-].[Na+].[Na+].[Na+].[Na+].[Na+].[Na+].[Na+].[Na+].[Na+].[Na+].[Na+] (stereo in doubt; 2a) |  |  |  |  | 4 IU mg-1 | >327 | >80 |  | > 500 µg/mL | 1.53 µg/mL | 6.3 µg/mL |  |
|  |  |  |  |  |  |  | O=C([O-])/C=C(\CO)OC1OC(COS(=O)(=O)[O-])C(OC2OC(C(=O)[O-])C(OC3OC(COS(=O)(=O)[O-])C(OC4OC(C(=O)[O-])C(OC5OC(COS(=O)(=O)[O-])C(O)C(O)C5NS(=O)(=O)[O-])C(O)C4OS(=O)(=O)[O-])C(O)C3NS(=O)(=O)[O-])C(O)C2OS(=O)(=O)[O-])C(O)C1NS(=O)(=O)[O-].[Na+].[Na+].[Na+].[Na+].[Na+].[Na+].[Na+].[Na+].[Na+].[Na+].[Na+] (stereo in doubt; 3a) |  |  |  |  | 5 IU mg-1 | >961 | 318 | > 200 µg/mL | > 200 µg/mL | 0.52 µg/mL | 77 µg/mL |  |
|  |  |  |  |  |  |  | CCCCCC(=O)OC/C(=C\C(=O)[O-])OC1OC(COS(=O)(=O)[O-])C(OC2OC(C(=O)[O-])C(OC3OC(COS(=O)(=O)[O-])C(OC4OC(C(=O)[O-])C(OC5OC(CS(=O)(=O)[O-])C(O)C(OC(=O)CCCCC)C5NS(=O)(=O)[O-])C(OC(=O)CCCCC)C4OS(=O)(=O)[O-])C(OC(=O)CCCCC)C3NS(=O)(=O)[O-])C(OC(=O)CCCCC)C2OS(=O)(=O)[O-])C(OC(=O)CCCCC)C1NS(=O)(=O)[O-].[Na+].[Na+].[Na+].[Na+].[Na+].[Na+].[Na+].[Na+].[Na+].[Na+].[Na+] (stereo in doubt; 3f) |  |  |  |  | 4 IU mg-1 | >2500 | >500 |  | 7 µg/mL | 0.2 µg/mL | 1 µg/mL | 100 µg/mL |
|  |  |  |  |  |  |  | CCCCCC(=O)OC/C(=C\C(=O)[O-])OC1OC(COS(=O)(=O)[O-])C(OC2OC(C(=O)[O-])C(OC3OC(COS(=O)(=O)[O-])C(OC4OC(C(=O)[O-])C(OC5OC(CS(=O)(=O)[O-])C(O)C(OC(=O)CCCCC)C5NS(=O)(=O)[O-])C(OC(=O)CCCCC)C4OS(=O)(=O)[O-])C(OC(=O)CCCCC)C3NS(=O)(=O)[O-])C(OC(=O)CCCCC)C2OS(=O)(=O)[O-])C(OC(=O)CCCCC)C1NS(=O)(=O)[O-].[Na+].[Na+].[Na+].[Na+].[Na+].[Na+].[Na+].[Na+].[Na+].[Na+].[Na+] (stereo in doubt; 3h) |  |  |  |  | 6 IU mg-1 | >5000 | >1250 |  | 3 µg/mL | 0.1 µg/mL | 0.4 µg/mL | 50 µg/mL |
| 1.3 µg/mL | 0.9 µg/mL | 0.1 µg/mL | 0.1 µg/mL | 0.3 µg/mL | 0.7 µg/mL | 5.9 µg/mL | CCCC(=O)OC/C(=C\C(=O)[O-])O[C@H]1O[C@H](COS(=O)(=O)[O-])[C@@H](O[C@@H]2O[C@@H](C(=O)[O-])[C@@H](O[C@H]3O[C@H](COS(=O)(=O)[O-])[C@@H](O[C@@H]4O[C@@H](C(=O)[O-])[C@@H](O[C@H]5O[C@H](CS(=O)(=O)[O-])[C@@H](O)[C@H](OC(=O)CCC)[C@H]5NS(=O)(=O)[O-])[C@H](OC(=O)CCC)[C@H]4OS(=O)(=O)[O-])[C@H](OC(=O)CCC)[C@H]3NS(=O)(=O)[O-])[C@H](OC(=O)CCC)[C@H]2OS(=O)(=O)[O-])[C@H](OC(=O)CCC)[C@H]1NS(=O)(=O)[O-].[Na+].[Na+].[Na+].[Na+].[Na+].[Na+].[Na+].[Na+].[Na+].[Na+].[Na+] (stereo in doubt; 4g) |  |  |  |  | 8.5 IU mg-1 |  | >2141 |  | 31.9 µg/mL |  | 0.17 µg/mL |  |
|  |  |  |  |  |  |  | CCCCCCCCOC(=O)/C=C(\CO)OC1OC(COS(=O)(=O)[O-])C(OC2OC(C(=O)OCCCCCCCC)C(OC3OC(COS(=O)(=O)[O-])C(OC4OC(C(=O)OCCCCCCCC)C(OC5OC(COS(=O)(=O)[O-])C(O)C(O)C5NS(=O)(=O)[O-])C(O)C4OS(=O)(=O)[O-])C(O)C3NS(=O)(=O)[O-])C(O)C2OS(=O)(=O)[O-])C(O)C1NS(=O)(=O)[O-].[Na+].[Na+].[Na+].[Na+].[Na+].[Na+].[Na+].[Na+] (stereo in doubt; 7f) | 4 µg/mL |  | 0.7 µg/mL |  | 3 IU mg-1 | >714 | >454 | 18 µg/mL |  |  | 1.1 µg/mL |  |
|  |  |  |  |  |  |  | CCCCCCCCOC(=O)/C=C(\CO)OC1OC(COS(=O)(=O)[O-])C(OC2OC(C(=O)OCCCCCCCC)C(OC3OC(COS(=O)(=O)[O-])C(OC4OC(C(=O)OCCCCCCCC)C(OC5OC(COS(=O)(=O)[O-])C(O)C(O)C5NS(=O)(=O)[O-])C(O)C4OS(=O)(=O)[O-])C(O)C3NS(=O)(=O)[O-])C(O)C2OS(=O)(=O)[O-])C(O)C1NS(=O)(=O)[O-].[Na+].[Na+].[Na+].[Na+].[Na+].[Na+].[Na+].[Na+] (stereo in doubt; 7g) |  |  |  |  | 6 IU mg-1 | >833 | >1000 |  | 4 µg/mL | 0.59 µg/mL | 0.5 µg/mL | 20 µg/mL |
